From PubChem
Efflux pump inh: blocks antifungal efflux pumps in multiplex yeast assay; S. cerevisiae Candida pump triplex, Nile Red efflux; inhibition, % at 10 µM; 330,000 tested, 0.44% active; AID 485275;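 active means plate passing quality check with inhibition over a set limit, or well fluorescence over plate mean plus 4 SD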;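 further: Nile Red retained in pooled yeast measured as flow cytometry median fluorescence; 0% = buffer negative control and 100% = Enniatin B positive control; higher means more Nile Red kept so more efflux inhibition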
Neddylation inh: inhibitors of human cullin neddylation; P61081+Q13564; TR-FRET cullin neddylation, biochemical; inhibition, % at 25 µM; 360,000 tested, 0.58% active; AID 651699; in the data active means inhibition above about 36%
DSG3 Ab inh: inhibitors of pemphigus antibody binding to human desmoglein-3; P32926; DSG3-coupled beads, scFv-anti-DSG3-GFP binding, flow cytometry; stronger effect = lower value; binding (percent of control), % at 10 µM; 310,000 tested, 0.48% active; AID 588358;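 active means binding more than 3 SD below its plate's average and above zero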;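 further: hits lower antibody fragment binding to DSG3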
Arrestin-AP2 inh: human beta-arrestin and AP2 interaction inhibition | FITC-arrestin peptide / GST-AP2 beads, flow cytometry; AP2 beta2 appendage carries R879A mutation | inhibition, % at 10 µM | 340,000 tested, 0.31% active | AID 504490;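 active means inhibition above a set limit, near 3 SD of compounds lacking own fluorescence, cut at about 54% in these data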;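 further: plate controls were DMSO wells for no effect and 5 µM unlabelled arrestin peptide for full effect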
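System: GST-AP2 R879A glutathione beads; medium: PBS, Tween 20 0.05%, BSA 0.1%; reagent: fluorescein-tagged arrestin peptide at 50 nM final; schedule: pre-incubation 12 min, peptide binding 1 h, room temperature; detection: flow cytometry, FL1 (488/535 nm); read-out: inhibition as reduced fluorescein signal on beads, percent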
Arr-AP2 CP1: blocks beta-arrestin peptide binding to human AP2; shares compounds with Arrestin-AP2 inh; GST-AP2 beads, FITC arrestin peptide binding, flow cytometry; GST-fused beta2-adaptin appendage, R879A mutant; inhibition, % at 10 µM; 1,300 tested, 2% active; AID 504908;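 active means inhibition above a set limit, roughly 3 SD of non-fluorescent compound noise, cut at about 38% in these data; inactive means inhibition at or below that limit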;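 further: loss of bead fluorescence from 50 nM FITC arrestin peptide bound to appendage; 0% = negative control wells and 100% = excess unlabelled arrestin peptide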
Target sequence (P63010 whole entry, looked up, the tested form may be a part, one chain of several): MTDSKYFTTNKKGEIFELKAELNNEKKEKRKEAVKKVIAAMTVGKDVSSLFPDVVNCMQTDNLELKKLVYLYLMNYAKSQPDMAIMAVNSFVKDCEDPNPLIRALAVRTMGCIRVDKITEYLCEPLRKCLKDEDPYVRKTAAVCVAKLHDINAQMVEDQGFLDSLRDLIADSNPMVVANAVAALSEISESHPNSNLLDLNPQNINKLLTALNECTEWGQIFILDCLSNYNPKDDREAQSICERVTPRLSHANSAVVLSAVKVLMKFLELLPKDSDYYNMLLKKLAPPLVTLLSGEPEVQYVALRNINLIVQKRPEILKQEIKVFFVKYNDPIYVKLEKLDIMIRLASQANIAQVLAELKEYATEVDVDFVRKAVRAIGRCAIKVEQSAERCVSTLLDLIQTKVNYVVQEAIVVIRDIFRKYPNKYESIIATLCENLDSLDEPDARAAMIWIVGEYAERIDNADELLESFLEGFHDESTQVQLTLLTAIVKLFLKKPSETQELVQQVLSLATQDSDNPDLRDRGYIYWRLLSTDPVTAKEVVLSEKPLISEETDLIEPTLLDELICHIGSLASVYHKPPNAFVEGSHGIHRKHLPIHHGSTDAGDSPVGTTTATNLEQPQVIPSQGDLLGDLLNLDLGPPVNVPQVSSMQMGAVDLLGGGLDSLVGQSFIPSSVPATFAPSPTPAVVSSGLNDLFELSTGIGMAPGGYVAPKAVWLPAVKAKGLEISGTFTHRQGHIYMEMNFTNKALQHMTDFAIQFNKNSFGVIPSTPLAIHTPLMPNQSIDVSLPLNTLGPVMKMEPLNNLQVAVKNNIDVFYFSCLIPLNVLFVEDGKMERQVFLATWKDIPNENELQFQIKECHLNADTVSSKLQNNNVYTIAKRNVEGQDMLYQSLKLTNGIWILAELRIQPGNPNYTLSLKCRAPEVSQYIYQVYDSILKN
GST GSH counter: disrupts GST binding to glutathione beads, arrestin-AP2 artifact | shares compounds with Arrestin-AP2 inh | GST-fluorescein binding to GSH beads, fluorescence, counter-screen | inhibition, % at 10 µM | 1,300 tested, 2% active;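 active means inhibition above 50%, about 3 SD of the inhibition seen with non-fluorescent compounds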;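 further: fluorescein maleimide labelled GST captured on 4 micron glutathione beads; higher means more loss of bead fluorescence from quenching or blocked binding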
The depositor's hits bear a star; ? = inconclusive; / = not tested or not shown. A selection: hits, their analogues and other compounds. The true share with any hit is near 1.7%.

SMILES	Efflux pump inh	Neddylation inh	DSG3 Ab inh	Arrestin-AP2 inh	Arr-AP2 CP1	GST GSH counter
CC1CC(=O)c2cnc(Nc3ccccc3)nc2C1 (centres undefined)	0	38*	104	-7	/	/
CCCCCOc1ccc(NC(=O)CSc2cccc3cccnc23)cc1	0	/	104	107*	4	-4
CCc1nnc(NC(=O)CN2C(=O)NC3(CC(C)CC(C)(C)C3)C2=O)s1 (centres undefined)	0	2	107	2	/	/
CCCSc1nc(N)c2c3c(sc2n1)CN(C)CC3	0	28	128	0	/	/
CC(C)Oc1cccc(C(=O)C2CCCN(Cc3cnc(N4CCCC4)s3)C2)c1 (centres undefined)	0	-4	109	39	/	/
O=C(Nc1ccc(Nc2ccccc2)cc1)c1ccccc1	0	/	105	8	/	/
CCCCC(NC(=O)c1ccc(C#N)cc1)C(=O)NCCC (centres undefined)	0	-22	107	29	/	/
CN(C)S(=O)(=O)c1ccc(Cl)c(NC(=O)COC(=O)C2CSC3(C)CCC(=O)N23)c1 (centres undefined)	0	-3	96	25	1	12
CCOc1ccc(NC(=S)N2CCN(S(=O)(=O)c3ccccc3)CC2)cc1	0	-1	111	58*	-15	-8
O=C(Oc1ccccc1Cl)c1ccc2c(=O)n3c(nc2c1)CCC3	0	2	101	16	/	/
O=C(c1ccccc1F)N(NC(=O)C(O)(c1ccccc1)c1ccccc1)c1ccccc1	0	-4	125	87*	-7	2
COC(=O)c1sc2nc(C)cc(C)c2c1N	0	/	101	30	/	/
O=C(CCC(=O)N1CCOc2ccccc21)Nc1ccccc1Cl	0	10	98	-2	/	/
COc1cc(NC(=O)c2cc(=O)[nH]c3ccc(S(=O)(=O)N4CCOCC4)cc23)cc(OC)c1	/	6	88	-3	/	/
O=C(O)C1CCC(C(=O)O)O1 (centres undefined)	/	3	/	30	/	/
CC(C)c1ccc(/C=C/C(=O)NC(=S)NN2CCOCC2)cc1	0	1	106	0	/	/
COc1ccc([C@H]2CC(=O)C=C(c3ccc(F)cc3OCc3ccccc3)C2)cc1OC	0	-35	97	24	/	/
CCS(=O)(=O)Nc1cccc(C2=NN(C(C)=O)C(c3cccs3)C2)c1 (centres undefined)	0	4	94	54*	-4	-10
Cc1cc(NC(=O)CSc2nc3c(C)c(C)ccc3cc2C)no1	0	-301	94	14	/	/
Cc1c(NC(=O)c2ccc(N(C)S(=O)(=O)c3ccccc3)cc2)c(=O)n(-c2ccccc2)n1C	0	-7	96	54*	-2	-7
CCn1c(CC(=O)Nc2ccc(OC)cc2)nnc1SCC(=O)N1CCOCC1	0	2	110	66*	6	-8
CC(C)Cn1c(N)c(C(=O)COC(=O)c2ccccc2Cl)c(=O)n(C)c1=O	1	11	102	-17	6	-3
CN(C)S(=O)(=O)n1cc(/C=C(\NC(=O)c2ccccc2Cl)C(=O)N2CCOCC2)c2ccccc21	1	17	96	-4	/	/
CCCOc1ccc(C(=O)Nc2ccc(S(=O)(=O)NC3=NCCCCC3)cc2)cc1	0	3	104	-3	/	/
CC(C)C[C@H]1CNC(=O)C(=O)N1C[C@@H]1CCCN1C[C@H](Cc1ccccc1)N1C[C@H](Cc2ccccc2)N(CCc2ccccc2)C(=O)C1=O	/	1	/	/	/	/
SMILES	Efflux pump inh	Neddylation inh	DSG3 Ab inh	Arrestin-AP2 inh	Arr-AP2 CP1	GST GSH counter
Cc1noc(C)c1C(=O)OCC(=O)c1c(N)n(CC(C)C)c(=O)n(C)c1=O	0	-4	99	-4	1	-8
Cc1ccc(C(=O)NNC(=O)C2CCN(c3ncccn3)CC2)cc1	0	7	100	0	/	/
COc1ccc(NC(=O)CS(=O)(=O)c2cn(CC(=O)N(C(C)C)C(C)C)c3ccccc23)c(OC)c1	1	3	99	23	/	/
O=C(Nc1cc(Cl)ccc1-n1cncn1)c1ccccc1OC(F)F	/	5	92	68*	6	-6
Cc1cccc(NC(=S)N/N=C2\CC(C)(C)Oc3ccc(O)cc32)c1	0	32	92	-4	/	/
COc1ccccc1C(=O)N1CCN(c2ccc(N3CCOCC3)nn2)CC1	0	/	?	-16	/	/
COc1ccc(Nc2nc(N)c(C(=O)c3ccc(OC)cc3)s2)cc1	0	0	103	-21	/	/
COC(=O)c1nn(-c2nc(-c3cccc(OC)c3)cc(C(F)(F)F)n2)cc1[N+](=O)[O-]	0	-1	101	7	/	/
CCN(CC)S(=O)(=O)c1ccc(C(=O)Nc2ccc(Cc3ccncc3)cc2)cc1	0	-1	94	56*	7	-6
COc1cc(OC)cc(C(=O)Nc2nc3ccc(S(C)(=O)=O)cc3s2)c1	0	-108	101	104*	3	-2
O=C(c1cnn2c(C(F)F)cc(-c3ccccc3)nc12)N1CCCc2ccccc21	0	-9	102	-8	5	3
COc1cc(NC(=O)N[C@@H](Cc2c[nH]c3ccccc23)C(=O)O)c(C(=O)O)cc1OC	0	45*	100	-13	/	/
O=C(O)C1OC(C(=O)O)C(C(=O)O)C1C(=O)O (centres undefined)	/	-5	95	58*	-3	-3
O=C(NCCN1CCOCC1)c1cc2cc([N+](=O)[O-])ccc2s1	0	-25	86	1	/	/
COc1cc2ccnc(C=O)c2cc1OC	/	2	101	/	/	/
Cc1sc2ccccc2c1CNC[C@H]1O[C@@H](n2cnc3c(N)ncnc32)[C@H](O)[C@@H]1O	0	6	96	-3	/	/
CCc1ccc(C(=O)OCC(=O)c2c(N)n(CC(C)C)c(=O)n(C)c2=O)cc1	0	4	94	-13	-3	-2
Cc1cccc(NC(=O)N2C3CCCC2CC(NC(=O)C(C)(C)C)C3)c1 (centres undefined)	0	-6	113	1	/	/
COc1ccc(CCN(C)CC(O)c2ccccc2)cc1OC (centres undefined)	0	6	106	-6	/	/
C=CCN1C(=O)/C(=C/c2ccc(-c3ccc(F)cc3)o2)SC1=S	0	-21	106	67*	10	20
O=C(CNC(=O)c1ccccc1Br)NCC(c1ccco1)N1CCCCC1 (centres undefined)	/	0	98	66*	3	-10
CN(CCCNC(=O)Cn1cccc1C(=O)c1ccccc1)C1CCCCC1	0	10	96	-3	/	/
CCOc1ncccc1C(=O)Nc1ccc(OC)c(S(=O)(=O)N2CCCCC2)c1	0	6	94	5	-1	-9
